Test results published in ChEMBL document CHEMBL1156339, “A virtual screening hit reveals new possibilities for developing group III metabotropic glutamate receptor agonists” (J Med Chem, 2010).
pEC50: −log10 of the molar value. Activity calls are given as the source filed them. The calls are words filed in the database; no cut-off is given here.

How the values were obtained:
[1] = target: Metabotropic glutamate receptor 8 (Rattus norvegicus) (UniProt P70579); assay: (§1) Agonist activity at rat mGlu8 receptor expressed in HEK293 cells co-transfected with G-protein alpha and EAAC1 assessed as increase in intracellular calcium level after 1 hr by fluorescence microplate reader; format: functional, cell-based
Summary of the method: (§2)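 HEK293 cells electroporated with rat receptor plus chimeric G-protein alpha subunit and EAAC1, grown 24 h in polyornithine-coated plates in glutamate/glutamine-free medium. Cells loaded 1 h at 37 °C with Fluo-4 AM in HBSS with 2.5 mM probenecid, washed. Agonist added after 20 s of recording. Fluorescence read at ex 485/em 525 nm over a concentration range, triplicate points. EC50 given as mean ± SEM of n experiments.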

[2] = target: Metabotropic glutamate receptor 4 (Rattus norvegicus) (UniProt P31423); assay: (§3) Agonist activity at rat mGlu4 receptor expressed in HEK293 cells co-transfected with G-protein alpha and EAAC1 assessed as increase in intracellular calcium level after 1 hr by fluorescence microplate reader; format: functional, cell-based; summary of the method: as §2
Sequence of Metabotropic glutamate receptor 4 (Rattus norvegicus) (P31423 whole entry): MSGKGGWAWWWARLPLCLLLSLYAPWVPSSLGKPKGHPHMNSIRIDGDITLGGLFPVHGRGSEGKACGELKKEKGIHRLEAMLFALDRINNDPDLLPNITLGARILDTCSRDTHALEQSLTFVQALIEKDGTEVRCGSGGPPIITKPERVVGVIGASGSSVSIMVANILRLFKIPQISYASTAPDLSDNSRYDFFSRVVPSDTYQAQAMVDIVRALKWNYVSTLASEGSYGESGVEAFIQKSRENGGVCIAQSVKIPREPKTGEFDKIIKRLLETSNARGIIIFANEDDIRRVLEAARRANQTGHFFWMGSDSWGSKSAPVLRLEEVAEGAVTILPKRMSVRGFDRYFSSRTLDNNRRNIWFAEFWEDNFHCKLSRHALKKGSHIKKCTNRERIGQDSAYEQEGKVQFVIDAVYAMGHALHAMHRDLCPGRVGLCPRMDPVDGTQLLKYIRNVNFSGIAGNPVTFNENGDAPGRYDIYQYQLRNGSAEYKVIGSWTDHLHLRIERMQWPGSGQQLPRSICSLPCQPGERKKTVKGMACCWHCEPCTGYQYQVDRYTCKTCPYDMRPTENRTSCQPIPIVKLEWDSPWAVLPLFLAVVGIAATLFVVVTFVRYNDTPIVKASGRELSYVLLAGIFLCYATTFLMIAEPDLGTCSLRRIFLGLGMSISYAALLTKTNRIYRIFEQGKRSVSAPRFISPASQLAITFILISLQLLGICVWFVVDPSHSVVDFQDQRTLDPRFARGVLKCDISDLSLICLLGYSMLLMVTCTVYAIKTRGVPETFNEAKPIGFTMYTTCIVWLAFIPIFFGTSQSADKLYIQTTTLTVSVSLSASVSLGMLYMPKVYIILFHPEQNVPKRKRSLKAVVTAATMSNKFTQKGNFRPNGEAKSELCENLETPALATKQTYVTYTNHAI

Rattus norvegicus = species on record: Rattus norvegicus; assay: Selectivity ratio of EC50 for rat mGlu8 receptor to EC50 for rat mGlu4 receptor
[3] = target: T1, Metabotropic glutamate receptor 8 (Rattus norvegicus, UniProt P70579); assay: as §1; format: functional, cell-based; summary of the method: as §2
[4] = target: T2, Metabotropic glutamate receptor 4 (Rattus norvegicus, UniProt P31423); assay: as §3; format: functional, cell-based; summary of the method: as §2
T2 sequence (P31423 whole entry): as above

[5] = target: T3, Metabotropic glutamate receptor 7 (Rattus norvegicus, UniProt P35400); assay: (§4) Agonist activity at rat mGlu7 receptor expressed in HEK293 cells co-transfected with G-protein alpha and EAAC1 assessed as increase in intracellular calcium level after 1 hr by fluorescence microplate reader; format: functional, cell-based
T3 sequence (P35400 whole entry): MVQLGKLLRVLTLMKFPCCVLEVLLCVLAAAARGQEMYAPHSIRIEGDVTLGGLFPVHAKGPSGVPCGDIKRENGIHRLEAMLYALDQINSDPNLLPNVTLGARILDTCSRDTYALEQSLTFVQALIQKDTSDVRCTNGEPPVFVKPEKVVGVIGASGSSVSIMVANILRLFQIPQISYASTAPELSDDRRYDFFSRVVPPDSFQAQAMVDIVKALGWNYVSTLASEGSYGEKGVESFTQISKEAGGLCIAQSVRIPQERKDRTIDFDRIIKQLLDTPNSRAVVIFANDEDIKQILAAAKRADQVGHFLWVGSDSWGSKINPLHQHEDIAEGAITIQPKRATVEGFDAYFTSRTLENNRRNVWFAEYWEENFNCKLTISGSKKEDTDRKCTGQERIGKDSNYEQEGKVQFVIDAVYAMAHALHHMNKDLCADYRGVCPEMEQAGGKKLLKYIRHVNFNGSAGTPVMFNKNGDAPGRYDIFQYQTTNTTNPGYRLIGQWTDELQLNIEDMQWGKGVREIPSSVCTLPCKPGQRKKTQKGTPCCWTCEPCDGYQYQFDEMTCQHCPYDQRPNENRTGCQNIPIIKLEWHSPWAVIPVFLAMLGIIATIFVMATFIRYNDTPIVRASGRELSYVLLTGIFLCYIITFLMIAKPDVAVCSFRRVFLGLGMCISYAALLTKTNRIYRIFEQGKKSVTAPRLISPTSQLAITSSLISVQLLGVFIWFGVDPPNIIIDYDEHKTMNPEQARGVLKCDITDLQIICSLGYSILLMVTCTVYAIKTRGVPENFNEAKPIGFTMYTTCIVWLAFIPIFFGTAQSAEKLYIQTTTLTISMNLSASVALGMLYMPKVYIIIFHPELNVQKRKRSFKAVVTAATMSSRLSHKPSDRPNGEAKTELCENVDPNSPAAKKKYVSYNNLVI
Summary of the method: (§5)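 Rat mGlu7 electroporated into HEK293 cells with a chimeric G-protein α subunit and EAAC1. Cells were grown 24 h on polyornithine in glutamate/glutamine-free medium, then loaded with Fluo-4 AM in HBSS with 2.5 mM probenecid for 1 h at 37 °C and washed. Agonist was added 20 s into recording, and fluorescence was read at ex 485/em 525 nm. Points were run in triplicate across a concentration series to give EC50.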

[6] = target: Metabotropic glutamate receptor 1 (Rattus norvegicus) (UniProt P23385); assay: Agonist activity at rat mGlu1 receptor expressed in HEK293 cells; format: functional, cell-based
Sequence of Metabotropic glutamate receptor 1 (Rattus norvegicus) (P23385 19-1199 limits assumed): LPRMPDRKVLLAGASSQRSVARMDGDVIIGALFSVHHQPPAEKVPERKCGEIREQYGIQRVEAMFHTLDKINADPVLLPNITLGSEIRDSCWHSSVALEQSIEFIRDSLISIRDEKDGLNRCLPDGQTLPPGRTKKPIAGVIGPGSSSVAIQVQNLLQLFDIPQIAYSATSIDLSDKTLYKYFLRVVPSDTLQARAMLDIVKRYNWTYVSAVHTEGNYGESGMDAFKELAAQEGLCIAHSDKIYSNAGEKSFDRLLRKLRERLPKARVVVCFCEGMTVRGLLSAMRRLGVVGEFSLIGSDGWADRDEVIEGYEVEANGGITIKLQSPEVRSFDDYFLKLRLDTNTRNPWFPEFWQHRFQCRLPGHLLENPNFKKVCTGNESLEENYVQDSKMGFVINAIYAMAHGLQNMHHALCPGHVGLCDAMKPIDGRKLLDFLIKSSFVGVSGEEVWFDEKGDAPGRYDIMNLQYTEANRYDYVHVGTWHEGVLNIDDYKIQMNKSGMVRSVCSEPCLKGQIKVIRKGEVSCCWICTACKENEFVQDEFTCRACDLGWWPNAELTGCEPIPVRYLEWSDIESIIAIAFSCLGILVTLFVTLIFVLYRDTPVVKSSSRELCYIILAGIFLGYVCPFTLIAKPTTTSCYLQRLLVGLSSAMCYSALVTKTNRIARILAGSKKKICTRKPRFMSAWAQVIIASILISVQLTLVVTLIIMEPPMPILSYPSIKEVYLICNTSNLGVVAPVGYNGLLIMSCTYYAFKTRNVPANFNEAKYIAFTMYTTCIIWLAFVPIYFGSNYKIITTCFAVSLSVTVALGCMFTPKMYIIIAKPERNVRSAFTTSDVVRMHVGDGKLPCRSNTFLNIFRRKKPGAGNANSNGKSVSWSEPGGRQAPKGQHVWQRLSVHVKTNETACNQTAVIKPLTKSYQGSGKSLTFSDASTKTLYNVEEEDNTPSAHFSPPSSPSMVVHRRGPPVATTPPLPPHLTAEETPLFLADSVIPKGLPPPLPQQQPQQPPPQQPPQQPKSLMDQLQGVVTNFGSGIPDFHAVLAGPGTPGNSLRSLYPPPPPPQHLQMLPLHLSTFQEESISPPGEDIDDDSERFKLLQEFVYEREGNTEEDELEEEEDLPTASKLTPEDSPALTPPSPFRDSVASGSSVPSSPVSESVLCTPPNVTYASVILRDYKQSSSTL
Summary of the method: (§6)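 Receptor transiently electroporated into HEK293 cells (DMEM, 10% FCS, penicillin/streptomycin) with EAAC1 transporter, plated in 96-well plates; tested for agonist or antagonist activity coupled to PLC, read out by IP or Fluo-4 Ca2+ assays.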

[7] = target: T4, Metabotropic glutamate receptor 6 (Rattus norvegicus, UniProt P35349); assay: Agonist activity at rat mGlu6 receptor expressed in HEK293 cells co-transfected with G-protein alpha and EAAC1 assessed as increase in intracellular calcium level after 1 hr by fluorescence microplate reader; format: functional, cell-based; summary of the method: as §2
T4 sequence (P35349 whole entry): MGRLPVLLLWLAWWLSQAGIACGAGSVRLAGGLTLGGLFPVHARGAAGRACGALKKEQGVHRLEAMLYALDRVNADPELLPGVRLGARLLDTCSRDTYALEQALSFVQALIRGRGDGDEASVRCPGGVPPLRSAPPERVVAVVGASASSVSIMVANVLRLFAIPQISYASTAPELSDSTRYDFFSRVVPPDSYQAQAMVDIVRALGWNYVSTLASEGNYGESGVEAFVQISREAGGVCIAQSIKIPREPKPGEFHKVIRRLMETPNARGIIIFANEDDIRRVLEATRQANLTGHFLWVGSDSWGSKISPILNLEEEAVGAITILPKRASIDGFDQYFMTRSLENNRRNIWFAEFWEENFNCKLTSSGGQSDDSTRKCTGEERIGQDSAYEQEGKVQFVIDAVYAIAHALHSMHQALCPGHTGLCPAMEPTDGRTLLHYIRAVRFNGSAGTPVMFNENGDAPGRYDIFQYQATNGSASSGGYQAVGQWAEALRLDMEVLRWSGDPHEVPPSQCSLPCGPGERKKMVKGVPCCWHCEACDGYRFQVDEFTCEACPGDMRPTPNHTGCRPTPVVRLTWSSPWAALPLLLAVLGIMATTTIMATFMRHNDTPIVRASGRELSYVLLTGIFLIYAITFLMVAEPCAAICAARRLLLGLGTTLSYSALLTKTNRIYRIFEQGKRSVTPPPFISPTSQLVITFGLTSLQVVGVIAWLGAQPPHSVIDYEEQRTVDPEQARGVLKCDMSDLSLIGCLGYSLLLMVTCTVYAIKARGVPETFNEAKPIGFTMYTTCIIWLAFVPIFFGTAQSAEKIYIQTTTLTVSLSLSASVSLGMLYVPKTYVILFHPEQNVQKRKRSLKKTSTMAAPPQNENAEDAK

[8] = target: Metabotropic glutamate receptor 2 (Rattus norvegicus) (UniProt P31421); assay: Agonist activity at rat mGlu2 receptor expressed in HEK293 cells assessed as increase in intracellular calcium level at 100 uM after 1 hr by fluorescence microplate reader; format: functional, cell-based
Sequence of Metabotropic glutamate receptor 2 (Rattus norvegicus) (P31421 19-872 limits assumed): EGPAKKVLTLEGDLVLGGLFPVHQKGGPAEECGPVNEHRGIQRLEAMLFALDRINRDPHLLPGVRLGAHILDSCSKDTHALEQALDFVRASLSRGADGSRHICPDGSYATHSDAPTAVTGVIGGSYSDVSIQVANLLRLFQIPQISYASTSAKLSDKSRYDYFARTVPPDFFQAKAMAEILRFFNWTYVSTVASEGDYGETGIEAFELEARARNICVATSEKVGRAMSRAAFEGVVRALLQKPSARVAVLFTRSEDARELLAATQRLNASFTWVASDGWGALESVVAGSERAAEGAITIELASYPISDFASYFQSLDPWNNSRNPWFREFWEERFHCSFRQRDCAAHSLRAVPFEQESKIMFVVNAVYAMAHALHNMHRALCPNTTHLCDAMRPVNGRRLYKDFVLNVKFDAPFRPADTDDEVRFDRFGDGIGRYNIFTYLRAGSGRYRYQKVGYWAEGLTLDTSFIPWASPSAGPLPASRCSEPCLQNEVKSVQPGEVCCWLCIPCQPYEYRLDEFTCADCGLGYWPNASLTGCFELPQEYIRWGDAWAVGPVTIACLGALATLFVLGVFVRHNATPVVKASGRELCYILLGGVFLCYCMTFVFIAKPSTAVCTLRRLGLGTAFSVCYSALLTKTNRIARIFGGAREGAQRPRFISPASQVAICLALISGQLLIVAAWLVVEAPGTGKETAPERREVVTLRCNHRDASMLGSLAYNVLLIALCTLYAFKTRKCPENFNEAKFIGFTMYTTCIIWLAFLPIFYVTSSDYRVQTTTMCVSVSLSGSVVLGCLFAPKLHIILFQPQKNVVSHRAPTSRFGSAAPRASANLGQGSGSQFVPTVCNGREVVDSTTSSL
Summary of the method: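 Rat mGlu2 transiently electroporated into HEK293 cells with EAAC1. Fluo-4 AM loaded 1 h at 37 °C in HBSS with 2.5 mM probenecid. Agonist applied at 100 μM after 20 s of recording, with DCG-IV 100 μM as reference. Fluorescence read at ex 485/em 525 nm.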

[9] = target: T2, Metabotropic glutamate receptor 4; assay: Agonist activity at rat mGlu4 receptor expressed in HEK293 cells co-transfected with G-protein alpha and EAAC1 assessed as increase in intracellular inositol phosphate accumulation after 1 hr by scintillation counting; format: functional, cell-based
Summary of the method: (§7)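 Rat receptor, chimeric G-protein alpha subunit and EAAC1 electroporated into HEK293 cells and grown 24 h in polyornithine-coated plates in glutamate/glutamine-free medium. Labelled overnight with 3H-myoinositol from 6 h post-transfection. Ambient glutamate degraded with glutamate-pyruvate transaminase, then agonist applied 30 min. Lysis 1 h in cold 0.1 M formic acid. 3H-IP isolated on Dowex and counted. IP normalised to IP plus membrane radioactivity, triplicate; mean ± SEM of n experiments.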

[10] = target: T1, Metabotropic glutamate receptor 8; assay: Agonist activity at rat mGlu8 receptor expressed in HEK293 cells co-transfected with G-protein alpha and EAAC1 assessed as increase in intracellular inositol phosphate accumulation after 1 hr by scintillation counting; format: functional, cell-based; summary of the method: as §7
[11] = target: Metabotropic glutamate receptor 2 (Rattus norvegicus, UniProt P31421); assay: Agonist activity at rat mGlu2 receptor expressed in HEK293 cells assessed as increase in intracellular calcium level after 1 hr by fluorescence microplate reader; format: functional, cell-based; summary of the method: as §2
[12] = target: Metabotropic glutamate receptor 5 (Rattus norvegicus) (UniProt P31424); assay: Agonist activity at rat mGlu5 receptor expressed in HEK293 cells; format: functional, cell-based; summary of the method: as §6
[13] = target: Metabotropic glutamate receptor 4 (Rattus norvegicus) (UniProt P31423); assay: Agonist activity at rat mGlu4 receptor expressed in HEK293 cells co-transfected with G-protein alpha and EAAC1 assessed as increase in intracellular inositol phosphate accumulation at 100 uM after 1 hr by scintillation counting; format: functional, cell-based
[14] = target: T4, Metabotropic glutamate receptor 6; assay: Agonist activity at rat mGlu6 receptor expressed in HEK293 cells co-transfected with G-protein alpha and EAAC1 assessed as increase in intracellular inositol phosphate accumulation after 1 hr by scintillation counting; format: functional, cell-based; summary of the method: as §7
[15] = target: Metabotropic glutamate receptor 4 (Rattus norvegicus) (UniProt P31423); assay: Agonist activity at rat mGlu4 receptor expressed in HEK293 cells co-transfected with G-protein alpha and EAAC1 assessed as increase in intracellular inositol phosphate accumulation […] by scintillation counting in presence of DCG4; format: functional, cell-based
[16] = target: Metabotropic glutamate receptor 7 (Rattus norvegicus) (UniProt P35400); assay: as §4; format: functional, cell-based; summary of the method: as §5
Sequence of Metabotropic glutamate receptor 7 (Rattus norvegicus) (P35400 whole entry): as the sequence (P35400 whole entry) above

[17] = target: T3, Metabotropic glutamate receptor 7; assay: (§8) Agonist activity at rat mGlu7 receptor expressed in HEK293 cells co-transfected with G-protein alpha and EAAC1 assessed as increase in intracellular inositol phosphate accumulation […] by scintillation counting; format: functional, cell-based
Summary of the method: (§9)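 Rat mGlu7 was transiently electroporated into HEK293 cells with a chimeric Gα subunit and EAAC1 and grown in glutamate/glutamine-free medium. Cells were labelled overnight with ³H-myoinositol from 6 h post-transfection, and ambient glutamate was removed with glutamate-pyruvate transaminase. Agonist was applied for 30 min, then cells were lysed 1 h in cold 0.1 M formic acid. ³H-IP was isolated on Dowex resin and eluted with 4 M formate for scintillation counting, with IP normalised to IP plus membrane counts. Triplicate points.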

[18] = target: Metabotropic glutamate receptor 7 (Rattus norvegicus) (UniProt P35400); assay: as §8; format: functional, cell-based; summary of the method: as §9

| Compound | pEC50 [3] | pEC50 [4] | pEC50 [9] | pEC50 [10] | pEC50 [14] | also measured |
| --- | --- | --- | --- | --- | --- | --- |
| N[C@@H](CCCP(=O)(O)CCC(=O)O)C(=O)O | – | – | – | – | – | Activity [1]: inactive; Activity [2]: inactive |
| N[C@@H](CCP(=O)(O)CC(Cl)C(=O)O)C(=O)O (some centres undefined) | 5.08 | 6.00 | 5.42 | 5.09 | – | Ratio EC50 (Rattus norvegicus): 8; pEC50 [5]: < 4.00; Activity [6]: inactive; pEC50 [7]: 5.05; Activity [8]: Active; pEC50 [11]: 4.31; Activity [12]: inactive |
| N[C@@H](CCP(=O)(O)CCP(=O)(O)O)C(=O)O | – | – | 4.06 | 4.32 | – | – |
| N[C@@H](CCP(=O)(O)C(CC(=O)O)C(F)(F)F)C(=O)O (some centres undefined) | – | – | 4.59 | – | – | – |
| N[C@@H](CCP(=O)(O)C1COC(=O)C1)C(=O)O (some centres undefined) | < 4.00 | 3.85 | – | – | – | – |
| C/C(=C\C(=O)O)C(O)P(=O)(O)CC[C@H](N)C(=O)O (some centres undefined) | – | – | – | – | – | Activity [13]: inactive |
| N[C@@H](CCP(=O)(O)CC1CCOC1=O)C(=O)O (some centres undefined) | < 4.00 | 3.91 | – | – | – | – |
| NC(CCP(=O)(O)CCC(=O)O)C(=O)O (racemic) | – | – | 5.15 | 4.70 | 4.49 | Activity [8]: Active; pEC50 [11]: 4.28; Activity [15]: Dose-dependent effect |
| N[C@@H](CCP(=O)(O)CCCC(=O)O)C(=O)O | 4.74 | 5.07 | 4.94 | 4.72 | < 4.00 | Activity [16]: inactive; Activity [6]: inactive; pEC50 [7]: 4.36; Activity [8]: inactive; Activity [12]: inactive |
| NC(CCP(=O)(O)CCCCC(=O)O)C(=O)O (centres undefined) | – | – | – | – | – | Activity [13]: inactive |
| N[C@H](C(=O)O)C1[C@@H](C(=O)O)[C@@H]1C(=O)O (some centres undefined) | – | – | – | – | – | pEC50 [11]: 7.35 |
| N[C@@H](CCP(=O)(O)CCC(=O)O)C(=O)O | 5.18 | 5.21 | – | 5.11 | 4.51 | pEC50 [5]: 4.05; Activity [6]: inactive; pEC50 [7]: 5.17; Activity [12]: inactive |
| N[C@@H](CCP(=O)(O)CC(CC(=O)O)C(=O)O)C(=O)O (some centres undefined) | 5.46 | 5.62 | 5.34 | 4.42 | 3.94 | Activity [16]: inactive; Activity [6]: inactive; pEC50 [7]: 4.38; Activity [8]: inactive; Activity [12]: inactive |
| N[C@@H](CCC[PH](=O)O)C(=O)O | 4.14 | 3.68 | – | – | – | – |
| N[C@@H](CCP(=O)(O)CC(CCO)C(=O)O)C(=O)O (some centres undefined) | 4.12 | 4.70 | – | – | – | – |
| N[C@@H](CCP(=O)(O)C(CC(=O)O)CC(=O)O)C(=O)O | – | – | 3.94 | – | – | – |
| NC(CCP(=O)(O)C(CC(=O)O)C(=O)O)C(=O)O (centres undefined) | – | – | 4.33 | – | 3.95 | – |
| N[C@H](CCP(=O)(O)CCC(=O)O)C(=O)O | – | – | 4.77 | 4.24 | 4.00 | – |
| N[C@@]1(C(=O)O)C[C@H](C(=O)O)[C@H](C(=O)O)C1 | – | – | 5.76 | 5.29 | 4.97 | pEC50 [17]: 3.55 |
| N[C@@H](CCP(=O)(O)/C=C/C(=O)O)C(=O)O | 5.29 | 6.00 | 5.52 | 5.14 | – | pEC50 [5]: 4.37; Activity [6]: inactive; pEC50 [7]: 5.96; Activity [8]: Active; pEC50 [11]: 5.17; Activity [12]: inactive |
| N[C@@H](CCP(=O)(O)O)C(=O)O | 6.52 | 6.89 | 7.02 | 6.62 | 5.48 | pEC50 [5]: 3.60; pEC50 [7]: 6.00; pEC50 [17]: 3.51 |
| N[C@@H](CCP(=O)(O)CC(=O)O)C(=O)O | 5.57 | 5.13 | 5.62 | 6.04 | 3.88 | Activity [16]: inactive; Activity [6]: inactive; pEC50 [7]: < 4.00; Activity [8]: Active; Activity [18]: inactive; pEC50 [11]: 4.24; Activity [12]: inactive |
| N[C@@H](CCP(=O)(O)C(O)C(=O)O)C(=O)O (some centres undefined) | 5.54 | 5.14 | – | – | – | – |
| CC(CP(=O)(O)CC[C@H](N)C(=O)O)C(=O)O (some centres undefined) | – | – | 4.92 | 4.28 | – | – |
| N[C@@H](CCP(=O)(O)C(O)C1CC1C(=O)O)C(=O)O (single isomer, unassigned) | – | – | 4.74 | 4.04 | – | – |
| NC(CP(=O)(O)CCC(=O)O)C(=O)O (centres undefined) | – | – | – | – | – | Activity [13]: inactive |
| N[C@@H](CCP(=O)(O)C(CC(=O)O)CP(=O)(O)O)C(=O)O (some centres undefined) | – | – | – | – | – | Activity [13]: 33% |
